Measurements taken from ChEMBL document CHEMBL2311435, “Development of 18F-labeled picolinamide probes for PET imaging of malignant melanoma” (J Med Chem, 2013).

Assays:
Details in all cases: in vivo
[1] = system: Stomach; experiment: Biodistribution in stomach of C57BL/6 mouse xenografted with mouse B16F10 cells at 3.7 MBq, iv after 2 hrs by gamma-scintillation counting analysis; format: ADME, organism-based, B16-F10
In short: (§1)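 1.0 × 10^6 B16F10 cells in PBS injected subcutaneously into the right shoulder of C57BL/6 mice, grown to 0.5 cm (~10 day). Tail-vein injection of about 3.7 MBq (100 μCi) 18F probe in PBS (0.1 M, pH 7.4). Killed at 1.0 or 2.0 h p.i. (n = 4 per group). Tissues excised, weighed and gamma-counted; uptake expressed as %ID/g, mean ± SD.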

[2] = system: Mus musculus; experiment: Biodistribution in lungs of C57BL/6 mouse xenografted with mouse B16F10 cells at 3.7 MBq, iv after 1 hr by gamma-scintillation counting analysis; format: ADME, organism-based, Lung, B16-F10; in short: as §1
[3] = system: Mus musculus; experiment: Biodistribution in eye of C57BL/6 mouse xenografted with mouse B16F10 cells at 3.7 MBq, iv after 2 hrs by gamma-scintillation counting analysis; format: ADME, organism-based, B16-F10; in short: as §1
[4] = system: Nucleic Acid; experiment: Ratio of drug uptake in tumor to muscle of C57BL/6 mouse xenografted with mouse B16F10 cells at 3.7 MBq, iv after 2 hrs by gamma-scintillation counting analysis; format: ADME, organism-based, B16-F10
In short: (§2)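 Same subcutaneous B16F10 model and tail-vein dose of about 3.7 MBq (100 μCi), n = 4 per group. Dissection at 1 or 2 h p.i. Gamma-counter %ID/g of tumor divided by that of blood, lung, liver or muscle, given as mean ± SD.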

[5] = system: Bone; experiment: Biodistribution in bone of C57BL/6 mouse xenografted with mouse B16F10 cells at 3.7 MBq, iv after 1 hr by gamma-scintillation counting analysis; format: ADME, organism-based, Bone element, B16-F10; in short: as §1
[6] = system: Mus musculus; experiment: Biodistribution in eye of C57BL/6 mouse xenografted with mouse B16F10 cells at 3.7 MBq, iv after 1 hr by gamma-scintillation counting analysis; format: ADME, organism-based, B16-F10; in short: as §1
[7] = system: Intestine; experiment: Biodistribution in intestine of C57BL/6 mouse xenografted with mouse B16F10 cells at 3.7 MBq, iv after 1 hr by gamma-scintillation counting analysis; format: ADME, organism-based, B16-F10; in short: as §1
[8] = system: Nucleic Acid; experiment: Ratio of drug uptake in tumor to liver of C57BL/6 mouse xenografted with mouse B16F10 cells at 3.7 MBq, iv after 2 hrs by gamma-scintillation counting analysis; format: ADME, organism-based, B16-F10; in short: as §2
[9] = system: Kidney; experiment: Drug uptake in kidney of C57BL/6 mouse xenografted with mouse B16F10 cells at 3.7 MBq, iv after 35 mins by PET imaging analysis; format: ADME, organism-based, B16-F10
In short: (§3)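 Dynamic small-animal PET in B16F10 tumor-bearing mice (n = 4) after tail-vein injection of ~3.7 MBq (100 μCi). Scanning began ~2.0 min post-injection and ran 35 min (6×20 s, 8×60 s, 10×150 s; 24 frames). ROI counts converted to %ID/g assuming 1 g/ml tissue density. No attenuation correction.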

[10] = system: Pancreas; experiment: Biodistribution in pancreas of C57BL/6 mouse xenografted with mouse B16F10 cells at 3.7 MBq, iv after 1 hr by gamma-scintillation counting analysis; format: ADME, organism-based, B16-F10; in short: as §1
[11] = system: Zone of skin; experiment: Biodistribution in skin of C57BL/6 mouse xenografted with mouse B16F10 cells at 3.7 MBq, iv after 2 hrs by gamma-scintillation counting analysis; format: ADME, organism-based, B16-F10; in short: as §1
[12] = Drug uptake in tumor of C57BL/6 mouse xenografted with mouse B16F10 cells at 3.7 MBq, iv after 35 mins by PET imaging analysis; format: ADME, organism-based, Neoplasm, B16-F10; in short: as §3
[13] = system: Bone; experiment: Biodistribution in bone of C57BL/6 mouse xenografted with mouse B16F10 cells at 3.7 MBq, iv after 2 hrs by gamma-scintillation counting analysis; format: ADME, organism-based, Bone element, B16-F10; in short: as §1
[14] = system: Intestine; experiment: Biodistribution in intestine of C57BL/6 mouse xenografted with mouse B16F10 cells at 3.7 MBq, iv after 2 hrs by gamma-scintillation counting analysis; format: ADME, organism-based, B16-F10; in short: as §1
[15] = system: Kidney; experiment: Biodistribution in kidney of C57BL/6 mouse xenografted with mouse B16F10 cells at 3.7 MBq, iv after 1 hr by gamma-scintillation counting analysis; format: ADME, organism-based, B16-F10; in short: as §1

Drug uptake [1]: 1.47 % ID/g | Drug uptake [2]: 1.58 % ID/g | Drug uptake [3]: 32.83 % ID/g | Ratio [4]: 36.79 | Drug uptake [5]: 2.4 % ID/g | Drug uptake [6]: 37.47 % ID/g | Drug uptake [7]: 2.01 % ID/g | Ratio [8]: 5.14 | Drug uptake [9]: 9.44 % ID/g | Drug uptake [10]: 1.61 % ID/g | Drug uptake [11]: 0.68 % ID/g | Drug uptake [12]: 10.52 % ID/g | Drug uptake [13]: 1.72 % ID/g | Drug uptake [14]: 0.88 % ID/g | Drug uptake [15]: 3.32 % ID/g
Compound: CCN(CC)CCNC(=O)c1ccc([18F])cn1
